Reference: ChEMBL document CHEMBL6109036, “Azo derivatives of monoterpenes as anti-Helicobacter pylori agents: from synthesis to structure-based target investigation” (RSC Med Chem, 2025)
≈ marks a conversion by molar mass, not a printed value.

Experiments:
Type in all cases: functional
[1] = tested on: Helicobacter pylori; test: Bactericidal against Helicobacter pylori measured after 72 hrs of incubation under microaerophilic conditions by modified broth dilution method; details: for MBC: Helicobacter pylori, read-out: MBC99.9
Procedure, shortened: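 Wells with no visible growth in the MIC assay spotted (10 μL) onto Skirrow agar. Plates incubated 72 h at 37 °C, microaerophilic, 100% humidity. Triplicate, on at least three different days.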

[2] = tested on: Helicobacter pylori; test: Anti-bacterial activity against Helicobacter pylori Clinical isolate F1 measured after 72 hrs incubation by modified broth dilution method
[3] = tested on: Helicobacter pylori; test: Anti-bacterial activity against Helicobacter pylori measured after 72 hrs incubation by modified broth dilution method
[4] = tested on: Helicobacter pylori; test: Anti-bacterial activity against Helicobacter pylori Clinical isolate F4 measured after 72 hrs incubation by modified broth dilution method
[5] = tested on: Helicobacter pylori; test: Bactericidal activity against Helicobacter pylori NCTC 11637 measured after 72 hrs of incubation under microaerophilic conditions by modified broth dilution method; details: read-out: MBC99.9
Procedure, shortened: (§1)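 H. pylori (NCTC 11637, F1, 23, F4). Wells with no visible growth in the MIC assay spotted (10 μL) onto Skirrow agar. Plates incubated 72 h at 37 °C, microaerophilic, 100% humidity. MBC = concentration killing 99.9% of the initial inoculum. Triplicate, on at least three different days.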

[6] = tested on: Helicobacter pylori; test: Bactericidal activity against Helicobacter pylori Clinical isolate F1 measured after 72 hrs of incubation under microaerophilic conditions by modified broth dilution method; details: read-out: MBC99.9; procedure, shortened: as §1
[7] = tested on: Helicobacter pylori; test: Anti-bacterial activity against Helicobacter pylori NCTC 11637 measured after 72 hrs incubation by modified broth dilution method
[8] = tested on: Helicobacter pylori; test: Bactericidal activity against Helicobacter pylori Clinical isolate 23 measured after 72 hrs of incubation under microaerophilic conditions by modified broth dilution method; details: read-out: MBC99.9; procedure, shortened: as §1
[9] = tested on: Helicobacter pylori; test: Bactericidal against Helicobacter pylori Clinical isolate F4 measured after 72 hrs of incubation under microaerophilic conditions by modified broth dilution method; details: read-out: MBC99.9; procedure, shortened: as §1
[10] = tested on: Helicobacter pylori; test: Anti-bacterial activity against Helicobacter pylori Clinical isolate 23 measured after 72 hrs incubation by modified broth dilution method

Row | SMILES | MBC [1] [µg/mL] | MIC [2] [µg/mL] | MIC50 [3] [µg/mL] | MIC90 [3] [µg/mL] | MIC [4] [µg/mL] | MBC [5] [µg/mL] | MBC [6] [µg/mL] | MIC [7] [µg/mL] | MBC [8] [µg/mL] | MBC [9] [µg/mL] | MIC [10] [µg/mL] | MBC90 [1] [µg/mL]
1 | COc1cccc(C=O)c1O | 16 (≈ 105 µM) | 4 (≈ 26.3 µM) | 8 (≈ 52.6 µM) | 16 (≈ 105 µM) | 8 (≈ 52.6 µM) | 16 (≈ 105 µM) | 4 (≈ 26.3 µM) | 8 (≈ 52.6 µM) | 16 (≈ 105 µM) | 8 (≈ 52.6 µM) | 16 (≈ 105 µM) | 
2 | C/C=C/c1ccc(O)c(OC)c1 | 32 (≈ 195 µM) | 32 (≈ 195 µM) | 32 (≈ 195 µM) | 32 (≈ 195 µM) | 32 (≈ 195 µM) | 32 (≈ 195 µM) | 32 (≈ 195 µM) | 32 (≈ 195 µM) | 32 (≈ 195 µM) | 32 (≈ 195 µM) | 32 (≈ 195 µM) | 
3 | C=CCc1cccc(OC)c1O | > 128 | > 128 | > 128 | > 128 | > 128 | > 128 | > 128 | > 128 | > 128 | > 128 | > 128 | 
4 | Cc1cc(O)c(C(C)C)cc1C1(c2cc(C(C)C)c(O)cc2C)OS(=O)(=O)c2ccccc21 |  | 128 (≈ 274 µM) | > 128 | > 128 | > 128 | > 128 | 128 (≈ 274 µM) | > 128 | > 128 | > 128 | 128 (≈ 274 µM) | >128
5 | C=CCc1cc(/N=N/c2ccc(Cl)cc2Cl)c(O)c(OC)c1 |  | > 128 | > 128 | > 128 | > 128 | 128 (≈ 380 µM) | > 128 | 128 (≈ 380 µM) | > 128 | > 128 | > 128 | >128
6 | COc1cc(C=O)cc(/N=N/c2ccc(C#N)cc2)c1O |  | 4 (≈ 14.2 µM) | 8 (≈ 28.4 µM) | 8 (≈ 28.4 µM) | 8 (≈ 28.4 µM) | 16 (≈ 56.9 µM) | 4 (≈ 14.2 µM) | 8 (≈ 28.4 µM) | 8 (≈ 28.4 µM) | 8 (≈ 28.4 µM) | 8 (≈ 28.4 µM) | 16 (≈ 56.9 µM)
7 | C=CCc1cc(/N=N/c2cccc(OC)c2)c(O)c(OC)c1 |  | > 128 | > 128 | > 128 | > 128 | > 128 | > 128 | > 128 | > 128 | > 128 | > 128 | >128
8 | COc1cc(C=O)cc(/N=N/c2ccccc2Cl)c1O |  | 16 (≈ 55 µM) | 64 (≈ 220 µM) | 64 (≈ 220 µM) | 64 (≈ 220 µM) | 64 (≈ 220 µM) | 16 (≈ 55 µM) | 64 (≈ 220 µM) | 64 (≈ 220 µM) | 64 (≈ 220 µM) | 64 (≈ 220 µM) | 64 (≈ 220 µM)
9 | C=CCc1cc(/N=N/c2ccc([N+](=O)[O-])cc2)c(O)c(OC)c1 |  | 64 (≈ 204 µM) | 64 (≈ 204 µM) | 128 (≈ 409 µM) | 64 (≈ 204 µM) | 64 (≈ 204 µM) | 64 (≈ 204 µM) | 64 (≈ 204 µM) | 128 (≈ 409 µM) | 128 (≈ 409 µM) | 128 (≈ 409 µM) | 128 (≈ 409 µM)
10 | COc1ccc(/N=N/c2cc(C)c(O)c(/N=N/c3ccc(OC)cc3)c2C(C)C)cc1 |  | > 128 | > 128 | > 128 | > 128 | > 128 | > 128 | > 128 | > 128 | > 128 | > 128 | >128
11 | Cc1cc(/N=N/c2ccccc2Cl)c(C(C)C)cc1O |  | 4 (≈ 13.9 µM) | 4 (≈ 13.9 µM) | 4 (≈ 13.9 µM) | 2 (≈ 6.93 µM) | 4 (≈ 13.9 µM) | 4 (≈ 13.9 µM) | 4 (≈ 13.9 µM) | 4 (≈ 13.9 µM) | 2 (≈ 6.93 µM) | 4 (≈ 13.9 µM) | 4 (≈ 13.9 µM)
12 | COc1ccc(/N=N/c2cc(C)c(O)cc2C(C)C)cc1 |  | 4 (≈ 14.1 µM) | 4 (≈ 14.1 µM) | 8 (≈ 28.1 µM) | 4 (≈ 14.1 µM) | 8 (≈ 28.1 µM) | 4 (≈ 14.1 µM) | 8 (≈ 28.1 µM) | 8 (≈ 28.1 µM) | 4 (≈ 14.1 µM) | 8 (≈ 28.1 µM) | 8 (≈ 28.1 µM)
13 | COc1cc(C=O)cc(/N=N/c2ccc(Br)cc2)c1O |  | 8 (≈ 23.9 µM) | 16 (≈ 47.7 µM) | 32 (≈ 95.5 µM) | 16 (≈ 47.7 µM) | 16 (≈ 47.7 µM) | 8 (≈ 23.9 µM) | 16 (≈ 47.7 µM) | 32 (≈ 95.5 µM) | 16 (≈ 47.7 µM) | 32 (≈ 95.5 µM) | 32 (≈ 95.5 µM)
14 | Cc1ccccc1/N=N/c1cc(C(C)C)c(O)c(/N=N/c2ccccc2C)c1C |  | 128 (≈ 331 µM) | 128 (≈ 331 µM) | > 128 | 128 (≈ 331 µM) | > 128 | > 128 | > 128 | > 128 | > 128 | 128 (≈ 331 µM) | >128
15 | C=CCc1cc(/N=N/c2ccc3c(c2)OCO3)c(O)c(OC)c1 |  | > 128 | > 128 | > 128 | > 128 | 128 (≈ 410 µM) | > 128 | 128 (≈ 410 µM) | > 128 | > 128 | > 128 | >128
16 | Cc1ccccc1/N=N/c1cc(C(C)C)c(O)cc1C |  | 4 (≈ 14.9 µM) | 4 (≈ 14.9 µM) | 8 (≈ 29.8 µM) | 4 (≈ 14.9 µM) | 4 (≈ 14.9 µM) | 4 (≈ 14.9 µM) | 4 (≈ 14.9 µM) | 8 (≈ 29.8 µM) | 4 (≈ 14.9 µM) | 8 (≈ 29.8 µM) | 8 (≈ 29.8 µM)
17 | COc1cc(C=O)cc(/N=N/c2cccc(Cl)c2)c1O |  | 128 (≈ 440 µM) | 128 (≈ 440 µM) | > 128 | 128 (≈ 440 µM) | > 128 | 128 (≈ 440 µM) | 128 (≈ 440 µM) | 128 (≈ 440 µM) | 128 (≈ 440 µM) | 128 (≈ 440 µM) | >128
18 | COc1ccc(/N=N/c2cc(C=O)cc(OC)c2O)cc1 |  | 64 (≈ 224 µM) | > 128 | > 128 | > 128 | > 128 | 128 (≈ 447 µM) | > 128 | > 128 | > 128 | > 128 | >128
19 | C=CCc1cc(/N=N/c2cccc([N+](=O)[O-])c2)c(O)c(OC)c1 |  | 128 (≈ 409 µM) | 128 (≈ 409 µM) | > 128 | 128 (≈ 409 µM) | 128 (≈ 409 µM) | > 128 | 128 (≈ 409 µM) | 128 (≈ 409 µM) | 128 (≈ 409 µM) | 128 (≈ 409 µM) | >128
20 | COc1cc(C=O)cc(/N=N/c2ccc(Cl)c(Cl)c2)c1O |  | 64 (≈ 197 µM) | 64 (≈ 197 µM) | 128 (≈ 394 µM) | 128 (≈ 394 µM) | 128 (≈ 394 µM) | 64 (≈ 197 µM) | 128 (≈ 394 µM) | 128 (≈ 394 µM) | 128 (≈ 394 µM) | 64 (≈ 197 µM) | 128 (≈ 394 µM)
21 | Cc1cc(/N=N/c2ccccc2Cl)c(C(C)C)c(/N=N/c2ccccc2Cl)c1O |  | 64 (≈ 150 µM) | 128 (≈ 300 µM) | 128 (≈ 300 µM) | 128 (≈ 300 µM) | 128 (≈ 300 µM) | > 128 | 128 (≈ 300 µM) | > 128 | > 128 | 128 (≈ 300 µM) | >128
22 | COc1cc(C=O)cc(/N=N/c2ccc(C)cc2)c1O |  | 2 (≈ 7.4 µM) | 4 (≈ 14.8 µM) | 8 (≈ 29.6 µM) | 8 (≈ 29.6 µM) | 4 (≈ 14.8 µM) | 2 (≈ 7.4 µM) | 4 (≈ 14.8 µM) | 8 (≈ 29.6 µM) | 8 (≈ 29.6 µM) | 8 (≈ 29.6 µM) | 8 (≈ 29.6 µM)
23 | C=CCc1cc(/N=N/c2cccc3ccccc23)c(O)c(OC)c1 |  | > 128 | > 128 | > 128 | > 128 | 128 (≈ 402 µM) | > 128 | 128 (≈ 402 µM) | > 128 | > 128 | > 128 | >128
24 | Cc1cc(/N=N/c2ccc(Br)cc2)c(C(C)C)c(/N=N/c2ccc(Br)cc2)c1O |  | > 128 | > 128 | > 128 | > 128 | 128 (≈ 248 µM) | > 128 | 128 (≈ 248 µM) | > 128 | > 128 | > 128 | >128
25 | C=CCc1cc(/N=N/c2ccccc2C)c(O)c(OC)c1 |  | 128 (≈ 453 µM) | 64 (≈ 227 µM) | 128 (≈ 453 µM) | 64 (≈ 227 µM) | 128 (≈ 453 µM) | 128 (≈ 453 µM) | 128 (≈ 453 µM) | 64 (≈ 227 µM) | 64 (≈ 227 µM) | 64 (≈ 227 µM) | 128 (≈ 453 µM)
26 | COc1cc(C=O)cc(/N=N/c2cccc([N+](=O)[O-])c2)c1O |  | 16 (≈ 53.1 µM) | 8 (≈ 26.6 µM) | 16 (≈ 53.1 µM) | 8 (≈ 26.6 µM) | 8 (≈ 26.6 µM) | 16 (≈ 53.1 µM) | 8 (≈ 26.6 µM) | 8 (≈ 26.6 µM) | 16 (≈ 53.1 µM) | 8 (≈ 26.6 µM) | 16 (≈ 53.1 µM)
27 | CC[C@H]1OC(=O)[C@H](C)[C@@H](O[C@H]2C[C@@](C)(OC)[C@@H](O)[C@H](C)O2)[C@H](C)[C@@H](O[C@@H]2O[C@H](C)C[C@H](N(C)C)[C@H]2O)[C@](C)(OC)C[C@@H](C)C(=O)[C@H](C)[C@@H](O)[C@]1(C)O [CLARITHROMYCIN] |  | 4 (≈ 5.35 µM) | 0.064 (≈ 0.0856 µM) | 256 (≈ 342 µM) | > 256 | 0.064 (≈ 0.0856 µM) | 8 (≈ 10.7 µM) | 0.064 (≈ 0.0856 µM) | 0.064 (≈ 0.0856 µM) | 256 (≈ 342 µM) | 0.064 (≈ 0.0856 µM) | 
